Measurements reported in ChEMBL document CHEMBL5034002, “Benzoheterocyclic Oxime Carbamates Active against Mycobacterium tuberculosis: Synthesis, Structure-Activity Relationship, Metabolism, and Biology Triaging” (J Med Chem, 2021).
In brackets after ≈: the same amount, converted by molar mass. Activity calls are given as the source filed them. The calls are words filed in the database; no cut-off is given here.

Experiments:
[1] = test system: Mycobacterium tuberculosis; experiment: Antitubercular activity against Mycobacterium tuberculosis H37RvMA incubated for 14 days in GAST/FE medium by Alamar blue assay; type: functional; conditions: 336 h, time 14 day
In short: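 Mtb H37RvMa grown in GAST/Fe medium, 14 day incubation with compound, growth read by Alamar Blue.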

[2] = test system: CHO; experiment: Cytotoxicity against CHO cells; type: cell-based; conditions: Cricetulus griseus
In short: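 Cytotoxicity measured on Chinese hamster ovary (CHO) cells.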

[3] = Kinetic solubility of the compound in pH 6.5; type: physicochemical; conditions: buffer, read-out: Kinetic_solubility
[4] = test system: Mycobacterium tuberculosis; experiment: Antitubercular activity against Mycobacterium tuberculosis H37RvMA incubated for 14 days in 7H9/OHADC medium by Alamar blue assay; type: functional; conditions: 336 h, time 14 day
[5] = test system: Enterobacter cloacae; experiment: Antibacterial activity against Enterobacter cloacae; type: functional
[6] = test system: Escherichia coli; experiment: Antibacterial activity against Escherichia coli ATCC 25922; type: functional
[7] = test system: Klebsiella pneumoniae; experiment: Antibacterial activity against Klebsiella pneumoniae BAA-1705; type: functional; conditions: ATCC BAA-1705
[8] = test system: Acinetobacter baumannii; experiment: Antibacterial activity against Acinetobacter baumannii ATCC 19606; type: functional
[9] = test system: Pseudomonas aeruginosa; experiment: Antibacterial activity against Pseudomonas aeruginosa ATCC 27853; type: functional
[10] = test system: Staphylococcus aureus; experiment: Antibacterial activity against Staphylococcus aureus ATCC 25923; type: functional
[11] = Stability in human liver microsomes assessed as compound remaining after 30 mins; type: ADME, Microsome; conditions: read-out: Stability
[12] = Stability in rat liver microsomes assessed as compound remaining after 30 mins; type: ADME, Microsome; conditions: read-out: Stability
[13] = Stability in mouse liver microsomes assessed as compound remaining after 30 mins; type: ADME, Microsome; conditions: read-out: Stability
[14] = test system: Mycobacterium tuberculosis; experiment: Drug degradation in Mycobacterium tuberculosis H37RvMA at 0.1 uM incubated over 96 hrs by LC-MS/MS analysis; type: functional, organism-based
In short: (§1)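 Compound at 0.1 μM in 7H9/OADC medium was added to log-phase Mtb H37RvMa culture and sampled over 96 h, earliest at 3 h. Controls were heat-killed culture and sterile medium. Analysis by LC-MS/MS as analyte/internal standard peak area ratio, expressed as % of mean time-zero ratio. One-way ANOVA with Dunnett's test against medium control at each time point.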

[15] = test system: Mycobacterium tuberculosis; experiment: Antitubercular activity against Mycobacterium tuberculosis H37RvMA infected in THP-1 cells assessed as intracellular bacterial growth at 10 uM measured over 6 days; type: functional, organism-based; conditions: time 6.0 day
In short: (§2)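 THP-1 macrophages infected in vitro with Mtb H37RvMa, then treated with compound over 6 days (10 μM, or increasing concentrations up to 80 μM). Intracellular bacterial growth was compared with untreated control at day 6 post treatment by one-way ANOVA with Dunnett's test.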

[16] = test system: Mycobacterium tuberculosis; experiment: Drug degradation in Mycobacterium tuberculosis H37RvMA assessed as compound hydrolysis at 0.1 uM incubated over 96 hrs by LC-MS/MS analysis; type: functional, organism-based; in short: as §1
[17] = test system: Mycobacterium tuberculosis; experiment: Antitubercular activity against Mycobacterium tuberculosis H37RvMA infected in THP-1 cells assessed as intracellular bacterial growth at 80 uM measured over 6 days; type: functional, organism-based; conditions: time 6.0 day; in short: as §2
[18] = test system: Mycobacterium tuberculosis; experiment: Antitubercular activity against Mycobacterium tuberculosis H37RvMA infected in THP-1 cells assessed as intracellular bacterial growth measured over 6 days; type: functional, organism-based; conditions: dose 10-80 µM, time 6.0 day; in short: as §2
[19] = Stability in human liver S9 fraction assessed as compound remaining after 40 mins; type: ADME, subcellular; conditions: read-out: Stability
[20] = molecular target: Voltage-gated inwardly rectifying potassium channel KCNH2 (Homo sapiens, UniProt Q12809); experiment: Inhibition of human ERG by Ionworks electrophysiology assay
Voltage-gated inwardly rectifying potassium channel KCNH2, sequence (Q12809 whole entry): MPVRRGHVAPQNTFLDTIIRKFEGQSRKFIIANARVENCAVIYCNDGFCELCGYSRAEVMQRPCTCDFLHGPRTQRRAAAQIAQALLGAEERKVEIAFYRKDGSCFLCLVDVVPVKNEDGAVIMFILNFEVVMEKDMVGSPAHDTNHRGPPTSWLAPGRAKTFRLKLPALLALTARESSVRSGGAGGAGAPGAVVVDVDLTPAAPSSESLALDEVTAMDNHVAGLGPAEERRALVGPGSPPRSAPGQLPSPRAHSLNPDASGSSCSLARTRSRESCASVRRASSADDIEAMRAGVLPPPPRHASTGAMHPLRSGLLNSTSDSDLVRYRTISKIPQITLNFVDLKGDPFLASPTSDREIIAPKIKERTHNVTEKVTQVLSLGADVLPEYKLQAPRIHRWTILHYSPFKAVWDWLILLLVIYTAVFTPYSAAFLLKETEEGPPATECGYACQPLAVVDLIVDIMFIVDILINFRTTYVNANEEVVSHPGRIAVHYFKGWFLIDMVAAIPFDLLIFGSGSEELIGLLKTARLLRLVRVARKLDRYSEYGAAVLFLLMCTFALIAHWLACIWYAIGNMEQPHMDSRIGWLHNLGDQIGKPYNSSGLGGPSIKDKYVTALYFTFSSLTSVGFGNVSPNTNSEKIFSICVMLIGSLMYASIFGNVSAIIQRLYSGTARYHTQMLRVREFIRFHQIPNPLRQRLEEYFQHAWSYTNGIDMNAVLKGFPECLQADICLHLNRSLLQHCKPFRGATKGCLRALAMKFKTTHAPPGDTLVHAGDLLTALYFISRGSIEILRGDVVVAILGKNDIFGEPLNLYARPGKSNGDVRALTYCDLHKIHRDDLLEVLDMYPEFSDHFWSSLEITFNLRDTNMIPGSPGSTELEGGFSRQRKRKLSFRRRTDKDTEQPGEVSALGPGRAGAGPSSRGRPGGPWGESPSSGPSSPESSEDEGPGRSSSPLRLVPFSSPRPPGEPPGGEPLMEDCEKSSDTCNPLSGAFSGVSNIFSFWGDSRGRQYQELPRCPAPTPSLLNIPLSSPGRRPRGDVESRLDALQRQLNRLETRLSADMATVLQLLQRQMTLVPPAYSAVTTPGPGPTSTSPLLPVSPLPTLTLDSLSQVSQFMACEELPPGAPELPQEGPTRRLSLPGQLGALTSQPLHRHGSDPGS
In short: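 hERG inhibition measured by electrophysiology on IonWorks HT.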

Structure (SMILES) | MIC [1] [µM] | IC50 [2] [µM] | also measured
C/C(=N\O)c1nc2ccccc2s1 | > 125 | > 100 | 
CC(=O)Nc1ccc2nc(/C(C#N)=N/OC(=O)N(C)C)oc2c1 | 5.2 (≈ 1.64 µg/mL) | > 100 | 
Nc1nonc1-c1nc2ccccc2s1 | > 50 |  | solubility kinetic [3]: 5 µM (≈ 1.09 µg/mL)
CN(C)C(=O)CO/N=C(\C#N)c1nc2ccccc2s1 | > 160 |  | 
CCCO/N=C(\C#N)c1nc2ccccc2s1 | > 160 |  | 
CN(C)C(=O)O/N=C(\C#N)c1nc2ccc(Br)cc2o1 | < 0.24 | > 100 | 
CN(C)C(=O)O/N=C(\C#N)c1nc2ccc([N+](=O)[O-])cc2o1 | < 0.24 | 46.8 | 
O/N=C(/c1nc2ccccc2s1)C1CCCC1 | > 125 | 83.5 | 
N#C/C(=N\[O-])c1ccccc1.[Na+] | > 50 |  | solubility kinetic [3]: 56 µM
CN(C)C(=O)O/N=C(\C#N)c1nc2ccc(F)cc2o1 | < 0.24 | > 100 | 
Cc1ccc2nc(/C(C#N)=N/OS(=O)(=O)N(C)C)oc2c1 | 5 (≈ 1.54 µg/mL) |  | 
Cc1nnc(/C(=N\O)c2nc3ccccc3s2)s1 | 2.5 (≈ 0.691 µg/mL) | 38 | 
CCOC(=O)CO/N=C(\C#N)c1nc2ccccc2s1 | > 160 |  | 
CO[C@H]1/C=C/O[C@@]2(C)Oc3c(C)c(O)c4c(O)c(c(/C=N/N5CCN(C)CC5)c(O)c4c3C2=O)NC(=O)/C(C)=C\C=C\[C@H](C)[C@H](O)[C@@H](C)[C@@H](O)[C@@H](C)[C@H](OC(C)=O)[C@@H]1C [RIFAMPIN] | 0.009 (≈ 0.00741 µg/mL) |  | 
Cc1cccc2oc(/C(C#N)=N/OC(=O)N(C)C)nc12 | < 0.24 | > 100 | 
CN(C)C(=O)O/N=C(\C#N)c1nc2cc(F)ccc2o1 | < 0.24 |  | 
CN(C)C(=O)O/N=C(\C#N)c1nc2cc(Br)ccc2o1 | < 0.24 |  | 
NNC(=O)c1ccncc1 [ISONIAZID] | 0.14 (≈ 0.0192 µg/mL) |  | 
O/N=C/c1nc2ccccc2s1 | > 160 |  | 
CN(C)C(=O)O/N=C(\C#N)c1nc2ccccc2s1 | < 0.16 | > 100 | 
OC(O)(c1nc2ccccc2s1)C(F)(F)F | > 50 |  | solubility kinetic [3]: 184 µM (≈ 45.9 µg/mL)
O/N=C(\c1ccc2ncsc2c1)c1nc2ccccc2s1 | > 125 | > 50 | 
O/N=C(\c1nnc(C(F)(F)F)s1)c1nc2ccccc2s1 | 0.78 (≈ 0.258 µg/mL) | 15.6 | solubility kinetic [3]: 67 µM (≈ 22.1 µg/mL); MIC [4]: 1.2 µM (≈ 0.396 µg/mL); MIC [5]: > 125 µM; MIC [6]: > 125 µM; MIC [7]: > 125 µM; MIC [8]: > 125 µM; MIC [9]: > 125 µM; MIC [10]: > 125 µM; remaining at 0.5 h [11]: > 99%; remaining at 0.5 h [12]: 86%; remaining at 0.5 h [13]: 71%
Cc1ccc2nc(/C(C#N)=N/O)oc2c1 | > 160 | > 100 | Drug degradation [14]: Unstable; Activity [15]: inactive
CON=C(c1nc2ccccc2s1)c1nc2ccccc2s1 | > 125 | > 50 | 
N#C/C(=N\OCc1cccnc1)c1nc2ccccc2s1 | > 160 |  | 
Cc1ccc2nc(/C(C#N)=N/OC(=O)N(C)C)oc2c1 | < 0.16 | > 100 | Activity [15]: inactive
ON=C(c1nc2ccccc2s1)c1nc2ccccc2s1 | 0.8 (≈ 0.249 µg/mL) | > 100 | 

Structure (SMILES) | MIC [1] [µM] | IC50 [2] [µM] | also measured
O/N=C(/c1nc2ccccc2s1)C(F)(F)F | 37 (≈ 9.11 µg/mL) |  | 
O/N=C(/c1nc2ccccc2s1)C1CCCCC1 | > 125 | 51.6 | 
N#C/C(=N\OCc1ccccc1)c1nc2ccccc2s1 | 20 (≈ 5.87 µg/mL) |  | 
O/N=C(\c1ccccc1)c1nc2ccccc2s1 | > 50 | > 100 | 
Cc1nnc(/C(=N\O)c2nc3ccccc3s2)o1 | 160 (≈ 41.6 µg/mL) |  | 
CN(C)C(=O)O/N=C(\C#N)c1nc2ccc(Cl)cc2o1 | < 0.24 | > 100 | Drug degradation [16]: Unstable; Activity [15]: inactive; Activity [17]: Active; Activity [18]: Dose-Dependent Effect
[O-][n+]1onc(-c2nc3ccccc3s2)c1-c1nc2ccccc2s1 | > 50 |  | solubility kinetic [3]: < 5 µM
N#C/C(=N\OCc1ccncc1)c1nc2ccccc2s1 | 20 (≈ 5.89 µg/mL) |  | 
CN(C)C(=O)O/N=C(\C#N)c1nc2cc(Cl)ccc2o1 | < 0.24 | > 100 | 
N#C/C(=N\O)c1ccccn1 | > 50 |  | solubility kinetic [3]: 202 µM (≈ 29.7 µg/mL)
O/N=C(\c1cnccn1)c1nc2ccccc2s1 | 3.6 (≈ 0.923 µg/mL) | 11.7 | 
CN(C)C(=O)O/N=C(\C#N)c1nc2ccc(C(F)(F)F)cc2o1 | < 0.24 | 46.3 | 
CN(C)C(=O)O/N=C(\C#N)c1ccccn1 | 9.4 (≈ 2.05 µg/mL) |  | solubility kinetic [3]: 175 µM (≈ 38.2 µg/mL)
N#C/C(=N\O)c1nc2ccccc2o1 | > 160 |  | Activity [15]: inactive
Cc1ccc2oc(/C(C#N)=N/OC(=O)N(C)C)nc2c1 | < 0.24 | > 100 | 
CS(=O)(=O)O/N=C(\C#N)c1nc2ccccc2s1 | 0.5 (≈ 0.141 µg/mL) |  | 
CN(C)C(=O)O/N=C(\C#N)c1nc2ccccc2[nH]1 | 9.4 (≈ 2.42 µg/mL) |  | solubility kinetic [3]: 29 µM (≈ 7.46 µg/mL)
Cc1cnc(/C(=N\O)c2nc3ccccc3s2)s1 | 3.13 (≈ 0.862 µg/mL) | 29 | 
N#C/C(=N\OCc1ccccn1)c1nc2ccccc2s1 | > 160 |  | 
Cc1nc(/C(=N\O)c2nc3ccccc3s2)no1 | > 160 |  | 
COC(=O)c1ccc2nc(/C(C#N)=N/OC(=O)N(C)C)oc2c1 | < 0.24 | 7.05 | 
CN(C)S(=O)(=O)O/N=C(\C#N)c1nc2ccccc2s1 | 0.3 (≈ 0.0931 µg/mL) | 91.3 | 
CN(C)C(=O)O/N=C(\C#N)c1nc2ccccc2o1 | 0.3 (≈ 0.0775 µg/mL) | > 100 | Drug degradation [14]: Unstable; Activity [15]: inactive; solubility kinetic [3]: 18 µM (≈ 4.65 µg/mL); MIC [4]: 0.6 µM (≈ 0.155 µg/mL); MIC [5]: > 125 µM; MIC [6]: > 125 µM; MIC [7]: > 125 µM; MIC [8]: > 125 µM; MIC [9]: > 125 µM; MIC [10]: > 125 µM; remaining at 0.5 h [11]: > 99%; remaining at 0.5 h [12]: 98%; remaining at 0.5 h [13]: > 99%; remaining at 40 min [19]: 60%; IC50 [20]: > 33 µM
O/N=C(\c1cnco1)c1nc2ccccc2s1 | 50 (≈ 12.3 µg/mL) | > 100 | 
CN(C)C(=O)O/N=C(\C#N)c1ccccc1 | 9.4 (≈ 2.04 µg/mL) |  | 
CO/N=C(\C#N)c1nc2ccccc2s1 | 160 (≈ 34.8 µg/mL) |  | 
N#C/C(=N\O)c1nc2ccccc2s1 | > 160 | > 100 | 
